Assay results as given in ChEMBL document CHEMBL1138780, “Synthesis and conformational analysis of a non-amidine factor Xa inhibitor that incorporates 5-methyl-4,5,6,7-tetrahydrothiazolo[5,4-c]pyridine as S4 binding element” (J Med Chem, 2004).

Legend:
[1] = molecular target: Coagulation factor X (Homo sapiens, UniProt P00742); experiment: Inhibitory concentration against Coagulation factor X
[2] = Anticoagulant activity in vitro was evaluated with plasma clotting time doubling concentration for prothrombin time; format: functional, Homo sapiens
[3] = organism: Rattus norvegicus; experiment: Anticoagulant activity in vitro was evaluated by prolongation rate of prothrombin time; format: functional
[4] = molecular target: Coagulation factor X (Rattus norvegicus) (UniProt Q63207); experiment: Ex-vivo inhibitory activity against factor Xa of rat blood after 1 hr of peroral administration of 30 mg/kg; format: organism-based; set-up: dose 30 mg/kg; conditions: at 30 mg/kg
Procedure, shortened: (§1)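 Fasted male Wistar rats received compound orally by stomach tube in 0.5% methylcellulose; controls got vehicle. Under halothane anesthesia, citrated blood was drawn at the stated time and platelet-poor plasma prepared. Plasma anti-fXa activity was measured chromogenically in Tris/NaCl/BSA buffer, pH 7.4, as 1 − sample OD/min ÷ control OD/min.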

[5] = molecular target: Coagulation factor X (Rattus norvegicus) (UniProt Q63207); experiment: Ex-vivo inhibitory activity against factor Xa of rat blood after 6 hr of peroral administration of 30 mg/kg; format: organism-based; set-up: dose 30 mg/kg; conditions: at 30 mg/kg; procedure, shortened: as §1
[6] = molecular target: Coagulation factor X (Rattus norvegicus) (UniProt Q63207); experiment: Ex-vivo inhibitory activity against factor Xa of rat blood after 3h of peroral administration of 30 mg/kg; format: organism-based; set-up: dose 30 mg/kg; conditions: at 30 mg/kg; procedure, shortened: as §1
[7] = molecular target: Prothrombin (Homo sapiens, UniProt P00734); experiment: Concentration required to inhibit thrombin activity by 50%

Coagulation factor X (Rattus norvegicus), sequence (Q63207 41-180 limits assumed): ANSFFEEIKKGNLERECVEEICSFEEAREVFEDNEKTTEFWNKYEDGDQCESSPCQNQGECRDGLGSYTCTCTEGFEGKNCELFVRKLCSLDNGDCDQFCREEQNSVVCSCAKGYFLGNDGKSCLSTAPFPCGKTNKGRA
Coagulation factor X (Rattus norvegicus), sequence (Q63207 232-482 limits assumed): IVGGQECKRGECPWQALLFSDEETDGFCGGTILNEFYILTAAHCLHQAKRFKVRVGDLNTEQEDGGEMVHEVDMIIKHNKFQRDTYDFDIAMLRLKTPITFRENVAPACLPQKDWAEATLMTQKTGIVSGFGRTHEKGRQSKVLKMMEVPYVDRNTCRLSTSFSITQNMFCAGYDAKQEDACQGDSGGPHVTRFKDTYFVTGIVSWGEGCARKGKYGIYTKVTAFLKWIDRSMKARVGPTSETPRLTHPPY
Coagulation factor X, sequence (P00742 41-179 limits assumed): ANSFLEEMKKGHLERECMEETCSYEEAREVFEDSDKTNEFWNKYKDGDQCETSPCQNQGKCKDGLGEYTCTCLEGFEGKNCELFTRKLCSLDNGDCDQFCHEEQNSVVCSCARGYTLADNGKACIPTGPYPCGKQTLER
Coagulation factor X, sequence (P00742 235-488 limits assumed): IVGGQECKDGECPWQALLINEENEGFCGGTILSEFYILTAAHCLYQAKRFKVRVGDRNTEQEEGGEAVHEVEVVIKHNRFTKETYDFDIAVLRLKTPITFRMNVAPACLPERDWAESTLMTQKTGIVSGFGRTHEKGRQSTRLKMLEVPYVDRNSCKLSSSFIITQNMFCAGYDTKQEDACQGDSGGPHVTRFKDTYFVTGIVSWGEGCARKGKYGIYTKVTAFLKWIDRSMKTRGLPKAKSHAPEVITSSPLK

Compound | IC50 [1] [nM] | Anticoagulant activity [2] [µM] | Anticoagulant activity [3] [µM] | other results
CN1CCc2sc(C(=O)N3CCN(S(=O)(=O)c4ccc5cc(Cl)ccc5c4)CC3)cc2C1 | 190 |  |  | 
CN1CCc2[nH]c(C(=O)N3CCN(S(=O)(=O)c4ccc5cc(Cl)ccc5c4)CC3)cc2C1 | 320 |  |  | 
O=C(c1ccc2c(n1)CCNC2)N1CCN(S(=O)(=O)c2ccc3cc(Cl)ccc3c2)CC1 | 920 |  |  | 
O=C(c1cc2c(s1)CCNC2)N1CCN(S(=O)(=O)c2ccc3cc(Cl)ccc3c2)CC1 | 270 |  |  | 
CN1CCc2cc(C(=O)N3CCN(S(=O)(=O)c4ccc5cc(Cl)ccc5c4)CC3)oc2C1 | 550 |  |  | 
CN1CCc2nc(C(=O)N3CCN(S(=O)(=O)c4ccc5cc(Cl)ccc5c4)CC3C(N)=O)sc2C1 (configuration not stated) |  | 4.4 | 14 | inhibition [4]: 67.4%; inhibition [5]: 24.7%; inhibition [6]: 55.8%; IC50 [7]: 1000 nM
CCN1CCc2nc(C(=O)N3CCN(S(=O)(=O)c4ccc5cc(Cl)ccc5c4)CC3C(N)=O)sc2C1 (configuration not stated) | 110 | 7.2 | 14.6 | 
CC(C)N1CCc2nc(C(=O)N3CCN(S(=O)(=O)c4ccc5cc(Cl)ccc5c4)CC3C(N)=O)sc2C1 (configuration not stated) | 80 | 6.6 | 17.5 | 
O=C(c1nc2c(s1)CNCC2)N1CCN(S(=O)(=O)c2ccc3cc(Cl)ccc3c2)CC1 |  | 11.2 | 16.1 | IC50 [7]: 2900 nM
O=C(c1ccc2c(c1)CCNC2)N1CCN(S(=O)(=O)c2ccc3cc(Cl)ccc3c2)CC1 | 640 |  |  | 
CN1CCc2nc(C(=O)N3CCN(S(=O)(=O)c4ccc5cc(Cl)ccc5c4)CC3)sc2C1 |  | 6 | 10 | IC50 [7]: 560 nM

Continued, in another order:

IC50 [1] [nM] | Compound | Anticoagulant activity [2] [µM] | Anticoagulant activity [3] [µM] | other results
160 | O=C(c1cc2c(s1)CNCC2)N1CCN(S(=O)(=O)c2ccc3cc(Cl)ccc3c2)CC1 |  |  | 
83 | NC(=O)C1CN(S(=O)(=O)c2ccc3cc(Cl)ccc3c2)CCN1C(=O)c1nc2c(s1)CNCC2 (configuration not stated) | 9.7 | 28.8 | 
6200 | O=C(c1cc2c([nH]1)CCNC2)N1CCN(S(=O)(=O)c2ccc3cc(Cl)ccc3c2)CC1 |  |  | 
210 | CN1CCc2sc(C(=O)N3CCN(S(=O)(=O)c4ccc5cc(Cl)ccc5c4)CC3)nc2C1 |  |  | 
105 | CN1CCc2cc(C(=O)N3CCN(S(=O)(=O)c4ccc5cc(Cl)ccc5c4)CC3)sc2C1 |  |  | 
2200 | CN1CCc2nc(C(=O)N3CCN(S(=O)(=O)c4ccc5cc(Cl)ccc5c4)CC3)ccc2C1 |  |  | 
